Reference: ChEMBL document CHEMBL1153621, “Regioselective reaction: synthesis, characterization and pharmacological studies of some new Mannich bases derived from 1,2,4-triazoles” (2009)
Converted amounts (≈) assume the structure as drawn.

How the values were obtained:
Type in all cases: functional
Pseudomonas aeruginosa = assay: Antibacterial activity against Pseudomonas aeruginosa after 16 to 18 hrs by serial dilution method
Method in brief: (§1)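 MIC by serial dilution: compound dissolved in serially diluted DMF, a standard drop of prepared culture added to each dilution, incubated 16–18 h at 37 °C; MIC taken as the endpoint.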

Candida albicans = assay: Antifungal activity against Candida albicans after 16 to 18 hrs by serial dilution method; method in brief: as §1
Escherichia coli = assay: Antibacterial activity against Escherichia coli after 16 to 18 hrs by serial dilution method; method in brief: as §1
Staphylococcus aureus = assay: Antibacterial activity against Staphylococcus aureus after 16 to 18 hrs by serial dilution method; method in brief: as §1
Bacillus subtilis = assay: Antibacterial activity against Bacillus subtilis after 16 to 18 hrs by serial dilution method; method in brief: as §1

Row | Compound | MIC (Pseudomonas aeruginosa) | MIC (Candida albicans) | MIC (Escherichia coli) | MIC (Staphylococcus aureus) | MIC (Bacillus subtilis)
1 | CN1CCN(Cn2nc(-c3ccccc3)n(/N=C/c3c[nH]nc3-c3ccccc3)c2=S)CC1 | 6 µg/mL (≈ 13.1 µM) | 6 µg/mL (≈ 13.1 µM) | 6 µg/mL (≈ 13.1 µM) | 6 µg/mL (≈ 13.1 µM) | 12.5 µg/mL (≈ 27.3 µM)
2 | Cc1nn(CN2CCN(C)CC2)c(=S)n1/N=C/c1c[nH]nc1-c1ccccc1 | 6 µg/mL (≈ 15.1 µM) | 6 µg/mL (≈ 15.1 µM) | 12.5 µg/mL (≈ 31.5 µM) | 6 µg/mL (≈ 15.1 µM) | 6 µg/mL (≈ 15.1 µM)
3 | CCCc1nn(CN2CCN(C)CC2)c(=S)n1/N=C/c1c[nH]nc1-c1ccc(OC)cc1 | 6 µg/mL (≈ 13.2 µM) | 6 µg/mL (≈ 13.2 µM) | 12.5 µg/mL (≈ 27.5 µM) | 6 µg/mL (≈ 13.2 µM) | 12.5 µg/mL (≈ 27.5 µM)
4 | CCCc1nn(CN2CCN(C)CC2)c(=S)n1/N=C/c1c[nH]nc1-c1ccc(C)cc1 | 6 µg/mL (≈ 13.7 µM) | 6 µg/mL (≈ 13.7 µM) | 6 µg/mL (≈ 13.7 µM) | 6 µg/mL (≈ 13.7 µM) | 12.5 µg/mL (≈ 28.5 µM)
5 | COc1ccc(-c2n[nH]cc2/C=N/n2c(C)nn(CN3CCN(C)CC3)c2=S)cc1 | 1.5 µg/mL (≈ 3.52 µM) | 6 µg/mL (≈ 14.1 µM) | 6 µg/mL (≈ 14.1 µM) | 6 µg/mL (≈ 14.1 µM) | 6 µg/mL (≈ 14.1 µM)
6 | NC(=O)N/N=C/c1ccc([N+](=O)[O-])o1 [NITROFURAZONE] | 12.5 µg/mL (≈ 63.1 µM) |  | 6 µg/mL (≈ 30.3 µM) | 12.5 µg/mL (≈ 63.1 µM) | 12.5 µg/mL (≈ 63.1 µM)
7 | OC(Cn1cncn1)(Cn1cncn1)c1ccc(F)cc1F [FLUCONAZOLE] |  | 6 µg/mL (≈ 19.6 µM) |  |  | 
8 | Cc1ccc(-c2n[nH]cc2/C=N/n2c(C)nn(CN3CCN(C)CC3)c2=S)cc1 | 12.5 µg/mL (≈ 30.4 µM) | 6 µg/mL (≈ 14.6 µM) | 6 µg/mL (≈ 14.6 µM) | 12.5 µg/mL (≈ 30.4 µM) | 6 µg/mL (≈ 14.6 µM)
9 | Cc1n[nH]cc1/C=N/n1c(C)nn(CN2CCN(C)CC2)c1=S | 6 µg/mL (≈ 17.9 µM) | 6 µg/mL (≈ 17.9 µM) | 6 µg/mL (≈ 17.9 µM) | 12.5 µg/mL (≈ 37.4 µM) | 6 µg/mL (≈ 17.9 µM)
10 | COc1ccc(-c2n[nH]cc2/C=N/n2c(-c3ccccc3)nn(CN3CCN(C)CC3)c2=S)cc1 | 3 µg/mL (≈ 6.14 µM) | 6 µg/mL (≈ 12.3 µM) | 6 µg/mL (≈ 12.3 µM) | 6 µg/mL (≈ 12.3 µM) | 6 µg/mL (≈ 12.3 µM)
11 | Cc1ccc(-c2n[nH]cc2/C=N/n2c(-c3ccccc3)nn(CN3CCN(C)CC3)c2=S)cc1 | 3 µg/mL (≈ 6.35 µM) | 3 µg/mL (≈ 6.35 µM) | 6 µg/mL (≈ 12.7 µM) | 6 µg/mL (≈ 12.7 µM) | 12.5 µg/mL (≈ 26.4 µM)
12 | CCCc1nn(CN2CCN(C)CC2)c(=S)n1/N=C/c1c[nH]nc1-c1ccccc1 | 12.5 µg/mL (≈ 29.4 µM) | 6 µg/mL (≈ 14.1 µM) | 12.5 µg/mL (≈ 29.4 µM) | 6 µg/mL (≈ 14.1 µM) | 6 µg/mL (≈ 14.1 µM)
13 | Cc1n[nH]cc1/C=N/n1c(-c2ccccc2)nn(CN2CCN(C)CC2)c1=S | 12.5 µg/mL (≈ 31.5 µM) | 6 µg/mL (≈ 15.1 µM) | 6 µg/mL (≈ 15.1 µM) | 12.5 µg/mL (≈ 31.5 µM) | 12.5 µg/mL (≈ 31.5 µM)
14 | CCCc1nn(CN2CCN(C)CC2)c(=S)n1/N=C/c1c[nH]nc1-c1ccc(Cl)cc1 | 3 µg/mL (≈ 6.54 µM) | 3 µg/mL (≈ 6.54 µM) | 3 µg/mL (≈ 6.54 µM) | 3 µg/mL (≈ 6.54 µM) | 3 µg/mL (≈ 6.54 µM)
